Data taken from ChEMBL document CHEMBL2163262 (J Med Chem, 2012).
pEC50: −log10 of the molar value. Where “and” joins values, the source holds several entries; their conditions need not be identical. Equal entries are not always repeated. Blank lines part the entries; values can stand above or below the molecule they belong to.

Experiments:
[1] = molecular target: Neuropeptide FF receptor 1 (Homo sapiens, UniProt Q9GZQ6, F311A); assay: Agonist activity at human NPFF1 receptor F/Y7.35A mutant assessed as [3H]inositol phosphate accumulation after 2 hrs by liquid scintillation counting; assay type: functional
Procedure, shortened: (§1)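 IP accumulation in COS-7 cells transiently cotransfected with human NPFFR (Ala point mutant or wt) plus chimeric G protein. Cells seeded at 60,000/well and grown to subconfluency. Compounds were dissolved in DMSO and diluted in DMEM with 10 mM LiCl (1% v/v DMSO final). Stimulation lasted 2 h.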

[2] = molecular target: T1, Neuropeptide FF receptor 1 (Homo sapiens, UniProt Q9GZQ6); assay: Agonist activity at human NPFF1 receptor expressed in […] assessed as [3H]inositol phosphate accumulation after 2 hrs by liquid scintillation counting; assay type: functional, cell-based, COS-1; procedure, shortened: as §1
[3] = molecular target: T2, Neuropeptide FF receptor 2 (Homo sapiens, UniProt Q9Y5X5); assay: Agonist activity at human NPFF2 receptor expressed in COS1 cells assessed as [3H]inositol phosphate accumulation after 2 hrs by liquid scintillation counting; assay type: functional, cell-based, COS-1
[4] = molecular target: Neuropeptide FF receptor 2 (Homo sapiens, UniProt Q9Y5X5, Y417A); assay: Agonist activity at human NPFF2 receptor F/Y7.35A mutant assessed as [3H]inositol phosphate accumulation after 2 hrs by liquid scintillation counting; assay type: functional; procedure, shortened: as §1
[5] = molecular target: T2, Neuropeptide FF receptor 2; assay: Agonist activity at human NPFF2 receptor expressed in COS1 cells assessed as [3H]inositol phosphate accumulation at 10 uM after 2 hrs by liquid scintillation counting relative to NPFF; assay type: functional, cell-based; conditions: COS-1
[6] = molecular target: T1, Neuropeptide FF receptor 1; assay: Agonist activity at human NPFF1 receptor expressed in COS1 cells assessed as [3H]inositol phosphate accumulation up to 10 uM after 2 hrs by liquid scintillation counting; assay type: functional, cell-based; conditions: cos-1
[7] = tested on: Neuropeptide FF receptor 2 (Homo sapiens), Q9Y5X5 [Y417A]; assay: Partial agonist activity at human NPFF2 receptor F/Y7.35A mutant assessed as [3H]inositol phosphate accumulation at 10 uM after 2 hrs by liquid scintillation counting relative to NPFF; assay type: functional
[8] = molecular target: T1, Neuropeptide FF receptor 1; assay: Competitive antagonist activity at human NPFF1 receptor expressed in COS1 cells assessed as inhibition of NPVF-induced [3H]inositol phosphate accumulation after 2 hrs by liquid scintillation counting; assay type: functional, cell-based, COS-1; conditions: read-out: pA2 (converted)
[9] = molecular target: T1, Neuropeptide FF receptor 1; assay: Ratio of EC50 for human NPFF1 receptor F/Y7.35A mutant to EC50 for human wild type NPFF1 receptor
[10] = tested on: Neuropeptide FF receptor 2 (Homo sapiens), Q9Y5X5 [Y417A]; assay: Agonist activity at human NPFF2 receptor F/Y7.35A mutant assessed as [3H]inositol phosphate accumulation at 10 uM after 2 hrs by liquid scintillation counting relative to NPFF; assay type: functional; procedure, shortened: as §1
[11] = molecular target: T1, Neuropeptide FF receptor 1; assay: Agonist activity at human NPFF1 receptor expressed in COS1 cells assessed as [3H]inositol phosphate accumulation at 10 uM after 2 hrs by liquid scintillation counting relative to NPVF; assay type: functional, cell-based; conditions: COS-1
[12] = tested on: Neuropeptide FF receptor 1 (Homo sapiens), Q9GZQ6 [F311A]; assay: Agonist activity at human NPFF1 receptor F/Y7.35A mutant assessed as [3H]inositol phosphate accumulation at 10 uM after 2 hrs by liquid scintillation counting relative to NPVF; assay type: functional
[13] = molecular target: Neuropeptide FF receptor 2 (Homo sapiens, UniProt Q9Y5X5, Y415A); assay: Agonist activity at human NPFF2 receptor Y7.33A mutant assessed as [3H]inositol phosphate accumulation after 2 hrs by liquid scintillation counting; assay type: functional; procedure, shortened: as §1
[14] = tested on: Neuropeptide FF receptor 2 (Homo sapiens), Q9Y5X5 [E310A]; assay: Agonist activity at human NPFF2 receptor E5.27A mutant assessed as [3H]inositol phosphate accumulation at 31.6 uM after 2 hrs by liquid scintillation counting relative to NPFF; assay type: functional; procedure, shortened: as §1
[15] = molecular target: Neuropeptide FF receptor 2 (Homo sapiens, UniProt Q9Y5X5, D400A); assay: Agonist activity at human NPFF2 receptor D6.59A mutant assessed as [3H]inositol phosphate accumulation after 2 hrs by liquid scintillation counting; assay type: functional; procedure, shortened: as §1
[16] = tested on: Neuropeptide FF receptor 2 (Homo sapiens), Q9Y5X5 [Y321A]; assay: Agonist activity at human NPFF2 receptor Y5.38A mutant assessed as [3H]inositol phosphate accumulation at 10 uM after 2 hrs by liquid scintillation counting relative to NPFF; assay type: functional; procedure, shortened: as §1
[17] = tested on: Neuropeptide FF receptor 2 (Homo sapiens), Q9Y5X5 [Y415A]; assay: Agonist activity at human NPFF2 receptor Y7.33A mutant assessed as [3H]inositol phosphate accumulation at 10 uM after 2 hrs by liquid scintillation counting relative to NPFF; assay type: functional
[18] = molecular target: Neuropeptide FF receptor 2 (Homo sapiens, UniProt Q9Y5X5, E310A); assay: Agonist activity at human NPFF2 receptor E5.27A mutant assessed as [3H]inositol phosphate accumulation after 2 hrs by liquid scintillation counting; assay type: functional; procedure, shortened: as §1
[19] = molecular target: Neuropeptide FF receptor 2 (Homo sapiens, UniProt Q9Y5X5, Y321A); assay: Agonist activity at human NPFF2 receptor Y5.38A mutant assessed as [3H]inositol phosphate accumulation after 2 hrs by liquid scintillation counting; assay type: functional; procedure, shortened: as §1
[20] = tested on: Neuropeptide FF receptor 2 (Homo sapiens), Q9Y5X5 [D400A]; assay: Agonist activity at human NPFF2 receptor D6.59A mutant assessed as [3H]inositol phosphate accumulation at 31.6 uM after 2 hrs by liquid scintillation counting relative to NPFF
[21] = molecular target: T1, Neuropeptide FF receptor 1; assay: Partial agonist activity at human NPFF1 receptor expressed in COS1 cells assessed as [3H]inositol phosphate accumulation at 10 uM after 2 hrs by liquid scintillation counting relative to NPVF; assay type: functional, cell-based; conditions: COS-1
[22] = tested on: Neuropeptide FF receptor 1 (Homo sapiens), Q9GZQ6 [E205A]; assay: Agonist activity at human NPFF1 receptor E5.27A mutant assessed as [3H]inositol phosphate accumulation at 10 uM after 2 hrs by liquid scintillation counting relative to NPVF; assay type: functional; procedure, shortened: as §1
[23] = tested on: Neuropeptide FF receptor 1 (Homo sapiens), Q9GZQ6 [E205A]; assay: Agonist activity at human NPFF1 receptor E5.27A mutant assessed as [3H]inositol phosphate accumulation at 31.6 uM after 2 hrs by liquid scintillation counting relative to NPVF; assay type: functional; procedure, shortened: as §1
[24] = molecular target: Neuropeptide FF receptor 1 (Homo sapiens, UniProt Q9GZQ6, E205A); assay: Agonist activity at human NPFF1 receptor E5.27A mutant assessed as [3H]inositol phosphate accumulation after 2 hrs by liquid scintillation counting; assay type: functional; procedure, shortened: as §1
[25] = tested on: Neuropeptide FF receptor 1 (Homo sapiens), Q9GZQ6 [D294A]; assay: Agonist activity at human NPFF1 receptor D6.59A mutant assessed as [3H]inositol phosphate accumulation at 31.6 uM after 2 hrs by liquid scintillation counting relative to NPVF; assay type: functional; procedure, shortened: as §1
[26] = molecular target: Neuropeptide FF receptor 1 (Homo sapiens, UniProt Q9GZQ6, Y216A); assay: Agonist activity at human NPFF1 receptor Y5.38A mutant assessed as [3H]inositol phosphate accumulation after 2 hrs by liquid scintillation counting; assay type: functional; procedure, shortened: as §1
[27] = tested on: Neuropeptide FF receptor 2 (Homo sapiens), Q9Y5X5 [Y321A]; assay: Agonist activity at human NPFF2 receptor Y5.38A mutant assessed as [3H]inositol phosphate accumulation at 31.6 uM after 2 hrs by liquid scintillation counting relative to NPFF; assay type: functional; procedure, shortened: as §1
[28] = tested on: Neuropeptide FF receptor 1 (Homo sapiens), Q9GZQ6 [Y216A]; assay: Agonist activity at human NPFF1 receptor Y5.38A mutant assessed as [3H]inositol phosphate accumulation at 31.6 uM after 2 hrs by liquid scintillation counting relative to NPVF; assay type: functional; procedure, shortened: as §1
[29] = tested on: Neuropeptide FF receptor 1 (Homo sapiens), Q9GZQ6 [Y309A]; assay: Agonist activity at human NPFF1 receptor Y7.33A mutant assessed as [3H]inositol phosphate accumulation at 10 uM after 2 hrs by liquid scintillation counting relative to NPVF; assay type: functional; procedure, shortened: as §1
[30] = tested on: Neuropeptide FF receptor 2 (Homo sapiens), Q9Y5X5 [D400A]; assay: Agonist activity at human NPFF2 receptor D6.59A mutant assessed as [3H]inositol phosphate accumulation at 31.6 uM after 2 hrs by liquid scintillation counting relative to NPFF; assay type: functional; procedure, shortened: as §1
[31] = molecular target: Neuropeptide FF receptor 1 (Homo sapiens, UniProt Q9GZQ6, D294A); assay: Agonist activity at human NPFF1 receptor D6.59A mutant assessed as [3H]inositol phosphate accumulation after 2 hrs by liquid scintillation counting; assay type: functional; procedure, shortened: as §1
[32] = tested on: Neuropeptide FF receptor 1 (Homo sapiens), Q9GZQ6 [F311A]; assay: Agonist activity at human NPFF1 receptor F/Y7.35A mutant assessed as [3H]inositol phosphate accumulation at 31.6 uM after 2 hrs by liquid scintillation counting relative to NPVF; assay type: functional; procedure, shortened: as §1
[33] = tested on: Neuropeptide FF receptor 2 (Homo sapiens), Q9Y5X5 [Y415A]; assay: Agonist activity at human NPFF2 receptor Y7.33A mutant assessed as [3H]inositol phosphate accumulation at 31.6 uM after 2 hrs by liquid scintillation counting relative to NPFF; assay type: functional; procedure, shortened: as §1
[34] = molecular target: Neuropeptide FF receptor 1 (Homo sapiens, UniProt Q9GZQ6, Y309A); assay: Agonist activity at human NPFF1 receptor Y7.33A mutant assessed as [3H]inositol phosphate accumulation after 2 hrs by liquid scintillation counting; assay type: functional; procedure, shortened: as §1
Sequence of Neuropeptide FF receptor 1 (Homo sapiens, UniProt Q9GZQ6, Y309A) (Q9GZQ6 whole entry Y309A): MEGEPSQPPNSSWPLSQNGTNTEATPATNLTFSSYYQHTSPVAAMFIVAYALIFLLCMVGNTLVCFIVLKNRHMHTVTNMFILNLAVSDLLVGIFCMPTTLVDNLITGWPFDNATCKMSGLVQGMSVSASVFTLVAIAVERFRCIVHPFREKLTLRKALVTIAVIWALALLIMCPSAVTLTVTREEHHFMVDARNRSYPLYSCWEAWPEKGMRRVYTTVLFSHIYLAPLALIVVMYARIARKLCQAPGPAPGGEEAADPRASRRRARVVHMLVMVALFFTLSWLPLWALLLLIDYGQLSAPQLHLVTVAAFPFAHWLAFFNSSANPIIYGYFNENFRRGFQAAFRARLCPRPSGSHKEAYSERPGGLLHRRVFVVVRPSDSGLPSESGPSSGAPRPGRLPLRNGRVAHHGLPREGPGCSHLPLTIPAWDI

Sequence of Neuropeptide FF receptor 2 (Homo sapiens), Q9Y5X5 [Y321A] (Q9Y5X5 whole entry Y321A): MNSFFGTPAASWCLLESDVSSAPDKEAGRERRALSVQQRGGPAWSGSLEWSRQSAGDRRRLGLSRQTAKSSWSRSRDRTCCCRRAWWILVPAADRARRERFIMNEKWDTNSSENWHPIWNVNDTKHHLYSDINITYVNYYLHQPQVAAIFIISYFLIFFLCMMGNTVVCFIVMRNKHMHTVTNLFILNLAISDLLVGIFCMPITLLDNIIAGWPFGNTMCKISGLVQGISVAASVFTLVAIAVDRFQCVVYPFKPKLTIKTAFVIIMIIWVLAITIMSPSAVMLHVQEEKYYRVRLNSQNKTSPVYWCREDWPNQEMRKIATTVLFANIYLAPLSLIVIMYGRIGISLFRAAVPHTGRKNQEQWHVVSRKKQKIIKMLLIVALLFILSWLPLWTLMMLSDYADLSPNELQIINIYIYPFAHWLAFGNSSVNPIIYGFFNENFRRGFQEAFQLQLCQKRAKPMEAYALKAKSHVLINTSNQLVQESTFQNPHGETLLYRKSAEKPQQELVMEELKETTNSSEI
Sequence of Neuropeptide FF receptor 2 (Homo sapiens), Q9Y5X5 [Y417A] (Q9Y5X5 whole entry Y417A): as the sequence (Q9Y5X5 whole entry Y321A) above, with A321Y, Y417A counted along it
Sequence of Neuropeptide FF receptor 2 (Homo sapiens, UniProt Q9Y5X5, Y417A) (Q9Y5X5 whole entry Y417A): as the sequence (Q9Y5X5 whole entry Y321A) above, with A321Y, Y417A counted along it
T1 sequence (Q9GZQ6 whole entry): as the sequence (Q9GZQ6 whole entry Y309A) above, with A309Y counted along it
T2 sequence (Q9Y5X5 whole entry): as the sequence (Q9Y5X5 whole entry Y321A) above, with A321Y counted along it
Sequence of Neuropeptide FF receptor 2 (Homo sapiens), Q9Y5X5 [E310A] (Q9Y5X5 whole entry E310A): as the sequence (Q9Y5X5 whole entry Y321A) above, with E310A, A321Y counted along it
Sequence of Neuropeptide FF receptor 2 (Homo sapiens, UniProt Q9Y5X5, E310A) (Q9Y5X5 whole entry E310A): as the sequence (Q9Y5X5 whole entry Y321A) above, with E310A, A321Y counted along it
Sequence of Neuropeptide FF receptor 2 (Homo sapiens, UniProt Q9Y5X5, Y321A) (Q9Y5X5 whole entry Y321A): as the sequence (Q9Y5X5 whole entry Y321A) above
Sequence of Neuropeptide FF receptor 1 (Homo sapiens), Q9GZQ6 [F311A] (Q9GZQ6 whole entry F311A): as the sequence (Q9GZQ6 whole entry Y309A) above, with A309Y, F311A counted along it
Sequence of Neuropeptide FF receptor 1 (Homo sapiens, UniProt Q9GZQ6, F311A) (Q9GZQ6 whole entry F311A): as the sequence (Q9GZQ6 whole entry Y309A) above, with A309Y, F311A counted along it
Sequence of Neuropeptide FF receptor 2 (Homo sapiens), Q9Y5X5 [Y415A] (Q9Y5X5 whole entry Y415A): as the sequence (Q9Y5X5 whole entry Y321A) above, with A321Y, Y415A counted along it
Sequence of Neuropeptide FF receptor 2 (Homo sapiens, UniProt Q9Y5X5, Y415A) (Q9Y5X5 whole entry Y415A): as the sequence (Q9Y5X5 whole entry Y321A) above, with A321Y, Y415A counted along it
Sequence of Neuropeptide FF receptor 2 (Homo sapiens), Q9Y5X5 [D400A] (Q9Y5X5 whole entry D400A): as the sequence (Q9Y5X5 whole entry Y321A) above, with A321Y, D400A counted along it
Sequence of Neuropeptide FF receptor 2 (Homo sapiens, UniProt Q9Y5X5, D400A) (Q9Y5X5 whole entry D400A): as the sequence (Q9Y5X5 whole entry Y321A) above, with A321Y, D400A counted along it
Sequence of Neuropeptide FF receptor 1 (Homo sapiens), Q9GZQ6 [E205A] (Q9GZQ6 whole entry E205A): as the sequence (Q9GZQ6 whole entry Y309A) above, with E205A, A309Y counted along it
Sequence of Neuropeptide FF receptor 1 (Homo sapiens), Q9GZQ6 [Y309A] (Q9GZQ6 whole entry Y309A): as the sequence (Q9GZQ6 whole entry Y309A) above
Sequence of Neuropeptide FF receptor 1 (Homo sapiens, UniProt Q9GZQ6, E205A) (Q9GZQ6 whole entry E205A): as the sequence (Q9GZQ6 whole entry Y309A) above, with E205A, A309Y counted along it
Sequence of Neuropeptide FF receptor 1 (Homo sapiens), Q9GZQ6 [D294A] (Q9GZQ6 whole entry D294A): as the sequence (Q9GZQ6 whole entry Y309A) above, with D294A, A309Y counted along it
Sequence of Neuropeptide FF receptor 1 (Homo sapiens, UniProt Q9GZQ6, D294A) (Q9GZQ6 whole entry D294A): as the sequence (Q9GZQ6 whole entry Y309A) above, with D294A, A309Y counted along it
Sequence of Neuropeptide FF receptor 1 (Homo sapiens), Q9GZQ6 [Y216A] (Q9GZQ6 whole entry Y216A): as the sequence (Q9GZQ6 whole entry Y309A) above, with Y216A, A309Y counted along it
Sequence of Neuropeptide FF receptor 1 (Homo sapiens, UniProt Q9GZQ6, Y216A) (Q9GZQ6 whole entry Y216A): as the sequence (Q9GZQ6 whole entry Y309A) above, with Y216A, A309Y counted along it

Structure (SMILES): NC(=O)[C@H](Cc1ccccc1)NC(=O)[C@H](CCCN=C(N)N)NC(=O)C12CC3CC(CC(C3)C1)C2
pEC50 [1]: 6.34
pEC50 [2]: 7.15
pEC50 [3]: 6.42
pEC50 [4]: 6.33

Structure (SMILES): NC(N)=NCCC[C@@H](NC(=O)C(c1ccccc1)c1ccccc1)C(=O)NCc1ccc(O)cc1
Emax [5]: 57%
EC50 [6]: Not Active
Emax [7]: 51%

Kb [8]: 20.9 nM
pEC50 [3]: 6.63
pEC50 [4]: 6.95
Structure (SMILES): N=C(N)NCCC[C@@H](NC(=O)C(c1ccccc1)c1ccccc1)C(=O)NCc1ccc(O)cc1

Structure (SMILES): N=C(N)NCCC[C@H](NC(=O)C12CC3CC(CC(C3)C1)C2)C(=O)N[C@@H](Cc1ccccc1)C(N)=O
Ratio EC50 [9]: 271
Emax [5]: 75%
Emax [10]: 75%
Emax [11]: 93%
Emax [12]: 89%

pEC50 [2]: 5.63
Structure (SMILES): N=C(N)N/N=C/c1ccc(Cl)c(C(F)(F)F)c1

pEC50 [13]: 5.08
Emax [14]: 59%
Emax [5]: 132%
pEC50 [15]: 5.05
Emax [10]: 107%
Emax [16]: 83% and 69%
Kb [8]: 41.7 nM
Emax [17]: 83%
EC50 [6]: Not Active
pEC50 [18]: < 5.00
pEC50 [19]: 5.61
pEC50 [3]: 6.53
pEC50 [4]: 6.52
Emax [20]: 140%
Structure (SMILES): N=C(N)N/N=C/C12CC3CC(CC(C3)C1)C2

pEC50 [2]: 6.28
pEC50 [3]: 5.66
Emax [21]: 22%
Structure (SMILES): N=C(N)N/N=C/c1ccc(Br)c(Br)c1

Emax [22]: 66%
Structure (SMILES): CC(C)C[C@H](NC(=O)[C@H](CC(N)=O)NC(=O)[C@@H]1CCCN1C(=O)[C@@H](N)C(C)C)C(=O)N1CCC[C@H]1C(=O)N[C@@H](CCC(N)=O)C(=O)N[C@@H](CCCNC(=N)N)C(=O)N[C@@H](Cc1ccccc1)C(N)=O

Emax [23]: 21%
pEC50 [24]: < 5.00
pEC50 [1]: < 5.00
Emax [25]: 85%
pEC50 [13]: < 5.00
Emax [14]: 24%
pEC50 [26]: < 5.00
Emax [5]: 118%
Emax [27]: 65%
pEC50 [15]: < 5.00
Emax [10]: 100%
Emax [28]: 37%
Emax [29]: 111%
pEC50 [2]: 5.25
pEC50 [18]: < 5.00
pEC50 [19]: < 5.00
pEC50 [3]: 5.78
Emax [30]: 77%
pEC50 [31]: < 5.00
Emax [32]: 88%
Emax [33]: 78%
pEC50 [4]: 5.90
Emax [11]: 110%
pEC50 [34]: 5.34
Structure (SMILES): N=C(N)N/N=C/c1ccc(-c2ccc(Br)cc2C(F)(F)F)o1
